From ChEMBL document CHEMBL1157169, “A class of novel nitronyl nitroxide labeling basic and acidic amino acids: synthesis, application for preparing ESR optionally labeling peptides, and bioactivity investigations” (Bioorg Med Chem, 2008)
Where a SMILES comes first, the peptide text is derived from it. The star is where a group is joined. X1 = CC1(C)N(O)C(c2ccc(OCCN*)cc2)=[N+]([O-])C1(C)C

How the values were obtained:
[1] = Aqueous stability assessed as decomposition time at pH 11.5; assay type: physicochemical; details: buffer
Procedure, shortened: (§1)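 Each sample dissolved in aqueous solution at pH 2.0, 7.4 or 11.5 (final 10^-2 mM) and held at room temperature for up to 200 h. Decomposition followed by TLC (CHCl3/CH3OH, 20:1). Value is the time at which decomposition appeared.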

Aorta [2] = assay: Nitric oxide radical scavenging activity in rat aortic strip assessed as inhibition of acetylcholine-induced vasorelaxation at 100 uM; assay type: functional, tissue-based
[3] = Aqueous stability assessed as decomposition time at pH 7.4; assay type: physicochemical; details: buffer; procedure, shortened: as §1
Aorta [4] = assay: Nitric oxide radical scavenging activity in rat aortic strip assessed as inhibition of acetylcholine-induced vasorelaxation at 1 uM; assay type: functional, tissue-based
[5] = Aqueous stability assessed as decomposition time at pH 2.0; assay type: physicochemical; details: buffer; procedure, shortened: as §1
Aorta [6] = assay: Nitric oxide radical scavenging activity in rat aortic strip assessed as inhibition of acetylcholine-induced vasorelaxation at 10 uM; assay type: functional, tissue-based
PC-12 [7] = assay: Radical scavenging activity in rat PC12 cells assessed as inhibition of hydrogen peroxide radical-induced cell damage by MTT assay; assay type: functional, cell-based
Procedure, shortened: (§2)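 PC12 cells grown in DMEM with 10% heat-inactivated horse serum, 5% FBS and 1.0 mM pyruvate at 37 °C, 5% CO2. Seeded at 20,000 cells/well on poly-L-lysine and attached 24 h. Pretreated 1 h with 12.5–200 µM compound. Damage induced by SNP 2 mM for 2 h (NO), H2O2 1 mM for 1 h, or H2O2 1 mM/Fe(II) 30 µM for 1 h (·OH). Media replaced, cells incubated 14 h, survival measured by MTT.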

Blood [8] = assay: Inhibition of 1 uM platelet activating factor-induced platelet aggregation in rabbit blood; assay type: functional, Oryctolagus cuniculus
Procedure, shortened: (§3)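 Platelet-rich plasma made by centrifuging normal rabbit blood anticoagulated with sodium citrate (3.8% final). Platelets adjusted to 2×10^5/µl with autologous plasma. Aggregation induced by PAF or ADP (final 10^-5–10^-7 M) and read by turbidimetry in an aggregometer. Maximal aggregation rate (Am%) taken as peak height of the curve.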

Rattus norvegicus [9] = assay: Antithrombotic activity in Wistar rat assessed as dry thrombus weight at 5 umol/kg
PC-12 [10] = assay: Radical scavenging activity in rat PC12 cells assessed as inhibition of hydroxyl radical-induced cell damage by MTT assay; assay type: functional, cell-based; procedure, shortened: as §2
PC-12 [11] = assay: Radical scavenging activity in rat PC12 cells assessed as inhibition of nitric oxide radical-induced cell damage by MTT assay; assay type: functional, cell-based; procedure, shortened: as §2
Blood [12] = assay: Inhibition of 1 uM adenosine diphosphate-induced platelet aggregation in rabbit blood; assay type: functional, Oryctolagus cuniculus; procedure, shortened: as §3
Blood [13] = assay: Inhibition of 10 uM adenosine diphosphate-induced platelet aggregation in rabbit blood; assay type: functional, Oryctolagus cuniculus; procedure, shortened: as §3
Rattus norvegicus [14] = assay: Antithrombotic activity in Wistar rat assessed as wet thrombus weight at 5 umol/kg; assay type: functional
Procedure, shortened: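 Male Wistar rats (250–300 g) anesthetized with pentobarbital sodium (80.0 mg/kg, ip). The right carotid artery and left jugular vein were cannulated via a polyethylene tube containing a thread, filled with NS or compound dissolved in NS (vehicle NS). Blood shunted 15 min. The thread was weighed wet, then after 2 weeks in a desiccator weighed dry. n = 10, ANOVA.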

Blood [15] = assay: Inhibition of 10 uM platelet activating factor-induced platelet aggregation in rabbit blood; assay type: functional, Oryctolagus cuniculus; procedure, shortened: as §3
Blood [16] = assay: Inhibition of 0.1 uM adenosine diphosphate-induced platelet aggregation in rabbit blood; assay type: functional, Oryctolagus cuniculus; procedure, shortened: as §3
Blood [17] = assay: Inhibition of 0.1 uM platelet activating factor-induced platelet aggregation in rabbit blood; assay type: functional, Oryctolagus cuniculus; procedure, shortened: as §3
Plasma = assay: Thrombolytic activity in rabbit plasma assessed as euglobulin clot lysis time at 4.5 uM; assay type: functional, Oryctolagus cuniculus
Procedure, shortened: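 Rabbit plasma diluted 1:20 in water and precipitated at pH 5.7 with 0.25% acetic acid for 30 min at 4 °C. Centrifuged at 2000g for 15 min. […] Sample added and time to clot lysis recorded.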

Rattus norvegicus [18] = assay: Thrombolytic activity in Wistar rat assessed as reduction in thrombus weight at 10 umol/kg; assay type: functional
Procedure, shortened: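 Male Wistar rats (200–300 g) anesthetized with pentobarbital sodium (80.0 mg/kg, ip). A steel helix was left 15 min in 1.0 ml carotid artery blood, and the helix with thrombus was weighed. It was placed in a polyethylene tube filled with heparin sodium (50 IU/ml NS) inserted into the left jugular vein. Heparin was injected, then compound dissolved in NS. Read-out is reduction in thrombus weight.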

Oryctolagus cuniculus = species: Oryctolagus cuniculus; assay: Thrombolytic activity against rabbit fibrinogen assessed as fibrinogen lysis area at 4.5 uM
Procedure, shortened: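 Equal volumes of 0.3% rabbit fibrinogen and 0.95% agarose in 50 mM sodium barbiturate buffer (pH 7.8), coagulated with thrombin (100 IU/mL). After 30 min at 4 °C, 5 mm wells were punched and 30 µl of sample in NS added per well. Plates incubated and lysis area measured in mm². ANOVA.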

Row | SMILES | Time [1] | inhibition (Aorta [2]) | Time [3] | inhibition (Aorta [4]) | Time [5] | inhibition (Aorta [6]) | EC50 (PC-12 [7]) | inhibition (INH) (Blood [8]) | dry thrombus weight (Rattus norvegicus [9]) | EC50 (PC-12 [10]) | EC50 (PC-12 [11]) | inhibition (INH) (Blood [12]) | inhibition (INH) (Blood [13]) | Activity (Rattus norvegicus [14]) | inhibition (INH) (Blood [15]) | inhibition (INH) (Blood [16]) | inhibition (INH) (Blood [17]) | Time (Plasma) | Activity (Rattus norvegicus [18]) | Activity (Oryctolagus cuniculus)
1 | CC1(C)N(O)C(c2cccnc2)=[N+]([O-])C1(C)C | 18 h | 48.6% | 30 h | 1.7% | 15 h | 16.6% |  |  |  |  |  |  |  |  |  |  |  |  |  | 
2 | CC1(C)N(O)C(c2ccc(OCCNC(=O)C[C@H](NC(=O)CNC(=O)[C@@H](N)CCCNC(=N)N)C(=O)N[C@@H](CO)C(=O)O)cc2)=[N+]([O-])C1(C)C (H-RGD(X1)S-OH) |  | 95.9% |  | 24% |  | 71.3% | 32 µM | 34.33% | 4.08 mg | 102 µM | 92.9 µM | 39.43% | 50% | 25.01 mg | 51.59% | 16.11% | 21.52% |  |  | 
3 | CC1(C)N(O)C(c2ccc([N+](=O)[O-])cc2)=[N+]([O-])C1(C)C | > 200 h | 98% | > 200 h |  | > 200 h | 71.3% |  |  |  |  |  |  |  |  |  |  |  |  |  | 
4 | CC1(C)N(O)C(c2ccccc2)=[N+]([O-])C1(C)C | > 200 h | 81.9% | > 200 h | 9.8% | > 200 h | 62.7% |  |  |  |  |  |  |  |  |  |  |  |  |  | 
5 | CC(C)[C@H](NC(=O)[C@H](CC(=O)O)NC(=O)CNC(=O)[C@@H](N)CCCNC(=N)N)C(=O)O (H-RGDV-OH) |  | 10.5% |  | 5.3% |  | 7.6% |  | 34.84% | 4.43 mg |  |  | 33.41% | 49.78% | 28.6 mg | 52.07% | 12.65% | 20.01% |  |  | 
6 | CC1(C)N(O)C=[N+]([O-])C1(C)C | 2.5 h | 31.2% | 18 h | 1.7% | 2 h | 8.6% |  |  |  |  |  |  |  |  |  |  |  |  |  | 
7 | C[C@H](NC(=O)[C@@H]1CCCN1)C(=O)N[C@@H](CCCCN)C(=O)O (H-Pro-Ala-Lys-OH) |  | 9.5% |  | 4.5% |  | 6.1% |  |  |  |  |  |  |  |  |  |  |  | 101.6 min | 24.11 mg | 214 mm2
